MsrA inhibitor = inhibitors of bovine MsrA | purified bovine MsrA, absorbance read-out | inhibition, % at 15.5 µM | actives 0.75% (n = 360,000); in the data active = inhibition above about 4.5%;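 also: 0% = vehicle wells with enzyme and 100% = reference inhibitor wells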
AHR activator = activators of human aryl hydrocarbon receptor. actives 2.5% (n = 320,000). activation, % at 5 µM. AHR-responsive luciferase reporter cells, luminescence; in the data active = activation above about 47%;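 also: 0% = vehicle wells and 100% = reference agonist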
HTR2A ag = activates the mouse 5-HT2A serotonin receptor | AID 624169 | actives 0.66% (n = 360,000) | CHO-K1 mHTR2A beta-arrestin complementation, luminescence; percent of 30 µM serotonin response | activation, % at 7.6 µM | P35363;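 active = activation above a run cutoff, the mean activation of all tested compounds plus 3 SD, cut at about 14% in these data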;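 also: 0% = plate median of compound wells and 100% = 30 µM serotonin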
Target sequence (P35363 whole entry, looked up): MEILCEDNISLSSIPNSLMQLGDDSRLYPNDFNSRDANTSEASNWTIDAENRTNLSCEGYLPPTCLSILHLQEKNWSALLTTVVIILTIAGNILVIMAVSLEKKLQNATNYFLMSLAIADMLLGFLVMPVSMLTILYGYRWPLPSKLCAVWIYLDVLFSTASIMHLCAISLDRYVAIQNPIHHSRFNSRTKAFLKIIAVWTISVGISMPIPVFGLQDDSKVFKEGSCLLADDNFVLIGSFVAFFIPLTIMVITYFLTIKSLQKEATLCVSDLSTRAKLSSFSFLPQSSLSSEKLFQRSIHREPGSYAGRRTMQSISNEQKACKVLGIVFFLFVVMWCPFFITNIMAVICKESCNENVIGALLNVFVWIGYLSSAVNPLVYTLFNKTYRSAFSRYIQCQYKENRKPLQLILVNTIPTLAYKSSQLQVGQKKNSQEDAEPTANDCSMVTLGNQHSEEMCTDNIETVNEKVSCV
Tb MetRS inh = blocks T. brucei methionyl-tRNA synthetase activity; purified T. brucei MetRS, ATP depletion, Kinase-Glo luminescence; inhibition, % at 11.9 µM; actives 0.4% (n = 360,000); AID 624268;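 active = inhibition above a per-plate cutoff of the control wells' mean inhibition plus 3 SD, cut at about 5.5% in these data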;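 also: 0% = DMSO wells median and 100% = median of wells with control inhibitor compound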
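assay system = parasite MetRS enzyme | timing = 15 min preincubation, 2 h reaction, all 25 °C | evaluation = percent inhibition relative to median high and low control wells | medium = HEPES buffer containing pyrophosphatase, BSA, spermine, DTT | compound = single dose, 11.9 µM final nominal, 0.9% final DMSO | detection = Kinase-Glo luminescence, ATP depletion format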
AI-2 QS modul = modulates the Vibrio harveyi AI-2 quorum sensing system. Vibrio harveyi JMH597 AI-2 luminescence/OD600 ratio, 9 h; stronger effect = lower value; strain lacks LuxN and CqsS sensors; 0 = neutral-control median. activity change, % at 7.5 µM. actives 0.4% (n = 300,000); in the data active = activity change below about -75%, passing the limit was not always enough; inconclusive = no clear call, values can overlap the other calls;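 also: luminescence divided by OD600 gain over 9 h not by final OD600 alone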
bovine MsrA act = activates bovine MsrA enzyme; activation, % at 10.6 µM; purified bovine MsrA, absorbance read-out; actives 0.3% (n = 360,000); in the data active = activation above about 7.5%;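 also: 0% = vehicle and 100% = reference activator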
An asterisk follows results filed as active. Compounds with a hit are over-represented: about 4.4% of the library has one in this group of screens.

Results for Cc1ccccc1OCC(=O)Nc1ccc(S(=O)(=O)N2CCCC2)cc1 ?
MsrA inhibitor: 0.3; AHR activator: -1.1; HTR2A ag: 1.9; Tb MetRS inh: -0.2; AI-2 QS modul: -78.8*; bovine MsrA act: -2.7

How did CCCN(CCC)C(=O)Cn1c2ccccc2c2nc(=O)cc(C)n21 do in these assays?
MsrA inhibitor: -0.6; AHR activator: 50.5*; HTR2A ag: 2.4; Tb MetRS inh: -0.2; AI-2 QS modul: -1.4; bovine MsrA act: -5.6

Results for O=C(C[C@H]1C/C=C\CC[C@H](Cc2ccc(F)cc2)C(=O)OC[C@@H]2CCCN2C1=O)N[C@H](CO)Cc1ccccc1 ?
MsrA inhibitor: -0.5; AHR activator: -1.1; HTR2A ag: -1.2; Tb MetRS inh: -0.1; bovine MsrA act: -1.7

How did COc1ccc(-c2nc3cc(C)ccn3c2NC(=O)c2ccccc2OC)cc1 do in these assays?
MsrA inhibitor: -0.9; AHR activator: 53.2*; HTR2A ag: -2.5; Tb MetRS inh: -0.1; AI-2 QS modul: 14.2; bovine MsrA act: -1.8

What do the screens show for `O=C(Nc1ccc(F)cc1)Nc1csc2ccccc12`?
MsrA inhibitor: -0.6; AHR activator: 74.8*; HTR2A ag: -4.9; Tb MetRS inh: 0.3; AI-2 QS modul: 18.0; bovine MsrA act: -2.0

How did Cc1cc(C)c2cc(C(=O)N3CCc4ccccc4C3)[nH]c2c1 do in these assays?
MsrA inhibitor: 0.4; AHR activator: 54.8*; HTR2A ag: -6.7; Tb MetRS inh: -0.1; AI-2 QS modul: 16.3; bovine MsrA act: -2.0

What do the screens show for `CCCCn1c(NC(=O)C2CCCCC2)nc2ccccc21`?
MsrA inhibitor: 1.1; AHR activator: 8.8; HTR2A ag: 2.6; Tb MetRS inh: -0.3; AI-2 QS modul: 21.3; bovine MsrA act: -9.3

Results for Cc1ccc(NC(=O)OCc2cccs2)cc1 ?
AHR activator: 3.9; AI-2 QS modul: -90.0*

How did Cn1nc(C(C)(C)C)cc1C(=O)NCC1CCN(C(=O)C(=O)c2cc3ccccc3o2)CC1 do in these assays?
MsrA inhibitor: 1.3

What do the screens show for `CC(=O)N1CCN(S(=O)(=O)c2cccc(C(=O)Nc3ccc4c(c3)OCO4)c2)CC1`?
MsrA inhibitor: 0.9; AHR activator: 12.5; HTR2A ag: -1.1; Tb MetRS inh: -0.8; AI-2 QS modul: 2.5; bovine MsrA act: -13.1

Results for COC(=O)/C=C1/S/C(=N/N=C/c2ccco2)NC1=O ?
MsrA inhibitor: 4.6*; AHR activator: 4.2; HTR2A ag: 6.1; Tb MetRS inh: -0.2; AI-2 QS modul: 8.0; bovine MsrA act: -6.1

What do the screens show for `CCCN1C(=O)/C(=C/c2ccc(OCc3ccc(C(=O)O)cc3)c(OC)c2)NC1=S`?
MsrA inhibitor: -0.1; AHR activator: 2.3; HTR2A ag: 1.6; Tb MetRS inh: -0.3; AI-2 QS modul: -4.8; bovine MsrA act: -0.1

What do the screens show for `CN(C)C(=O)c1cc(C(=O)c2ccc(F)cc2C(F)(F)F)c[nH]1`?
MsrA inhibitor: 1.7; AHR activator: 3.5; HTR2A ag: -0.7; Tb MetRS inh: -0.9; AI-2 QS modul: 5.0; bovine MsrA act: -5.3

How did Cc1ccc(S(=O)(=O)/N=C2/C=C(Sc3ncn[nH]3)C(=O)c3ccccc32)c(C)c1 do in these assays?
AHR activator: 49.9*

Results for Cc1ccc(CN2CCC=CS2(=O)=O)cc1 ?
MsrA inhibitor: -0.7

What do the screens show for `Oc1ccc(/C=N/Nc2nc(-c3cccnc3)nc3ccccc23)c(O)c1`?
MsrA inhibitor: 0.4; AHR activator: 7.3; HTR2A ag: 0.2; Tb MetRS inh: 0.3; AI-2 QS modul: 49.4; bovine MsrA act: -4.0

Results for CC(C)c1ccc2c(c1)[C@H]1OCC[C@H]1[C@@H](c1cccs1)N2 ?
MsrA inhibitor: -0.3; AHR activator: 70.3*; HTR2A ag: -4.2; Tb MetRS inh: -1.0; AI-2 QS modul: 15.7; bovine MsrA act: -2.3

How did C=CCc1cccc(CNc2nc3ccccc3n2CC)c1O do in these assays?
MsrA inhibitor: -1.2; AHR activator: 19.9; HTR2A ag: -8.2; Tb MetRS inh: 39.8*; AI-2 QS modul: -7.1; bovine MsrA act: -3.0

How did CCN(CC)C(=O)Oc1cc2c(-c3cc4cccc(OC)c4o3)cc(=O)oc2cc1C do in these assays?
MsrA inhibitor: 0.3; AHR activator: 12.7; HTR2A ag: 5.8; Tb MetRS inh: 0.1; AI-2 QS modul: 10.9; bovine MsrA act: -2.9

Results for Nc1c(C(=O)N/N=C/c2cccnc2)cnn1-c1ccccc1 ?
MsrA inhibitor: 1.2; AHR activator: 50.9*; HTR2A ag: -1.0; Tb MetRS inh: -0.3; AI-2 QS modul: 12.0; bovine MsrA act: -1.0

How did Cc1ccc(-c2nc3ccccc3[nH]2)cc1NC(=O)c1ccc2c(c1)OCO2 do in these assays?
MsrA inhibitor: 0.9; AHR activator: 15.7; HTR2A ag: 2.8; Tb MetRS inh: -1.1; AI-2 QS modul: -4.7; bovine MsrA act: -4.3

Results for O=C(Cn1nnc2ccccc2c1=O)NCCc1ccccc1 ?
MsrA inhibitor: -0.3; AHR activator: -1.6; HTR2A ag: -0.4; Tb MetRS inh: 0.3; AI-2 QS modul: -52.1; bovine MsrA act: 0.5

How did CCc1nn(CC(=O)NCCCN2CCOCC2)c(=O)c2cc3sccc3n12 do in these assays?
MsrA inhibitor: 2.3; AHR activator: -0.5; HTR2A ag: -0.6; Tb MetRS inh: 0.7; AI-2 QS modul: 13.7; bovine MsrA act: 0.4

What do the screens show for `Cc1ccc(Cl)cc1-n1c(SCC(=O)NCCC2=CCCCC2)nc2n[nH]c(C)c2c1=N`?
MsrA inhibitor: -0.1; AHR activator: 19.2; HTR2A ag: -2.6; Tb MetRS inh: 0.0; AI-2 QS modul: 15.8; bovine MsrA act: -1.1

What do the screens show for `c1ccc(-c2cc(-c3nnco3)c3ccccc3n2)nc1`?
MsrA inhibitor: 0.1; AHR activator: 62.0*; HTR2A ag: 2.7; Tb MetRS inh: -0.7; AI-2 QS modul: 18.5; bovine MsrA act: -3.7

What do the screens show for `COc1ccc(/C=N/NS(=O)(=O)c2ccc(C)cc2)cc1`?
MsrA inhibitor: 0.4; AHR activator: 2.5; HTR2A ag: 1.1; Tb MetRS inh: -0.9; AI-2 QS modul: -82.8*; bovine MsrA act: -9.4

What do the screens show for `Cc1cc(N2CCN(C(=O)OC(C)(C)C)C[C@@H]2C)ccc1N1C[C@@H](C)O[C@@H](C)C1`?
MsrA inhibitor: -0.4

Results for O=c1cc(-c2ccccc2)nc2cc(-c3ccc(F)cc3)[nH]n12 ?
MsrA inhibitor: -0.1; AHR activator: 51.6*; HTR2A ag: -6.9; Tb MetRS inh: -0.1; AI-2 QS modul: -5.5; bovine MsrA act: -2.3

What do the screens show for `Cn1c(O)c(C=Nc2ccc(Br)cc2)sc1=O`?
MsrA inhibitor: 1.4; AHR activator: 62.6*; HTR2A ag: 3.8; Tb MetRS inh: 0.1; AI-2 QS modul: 22.2; bovine MsrA act: 0.3

Results for O=C(O)c1ccccc1Nc1cc(Cl)c2nonc2c1[N+](=O)[O-] ?
MsrA inhibitor: 3.8; AHR activator: 2.1; HTR2A ag: 7.6; Tb MetRS inh: 0.3; AI-2 QS modul: 14.0; bovine MsrA act: -6.3

Compound activity: PubChem BioAssay, several laboratories
